KCNQ1 inh: human KCNQ1 channel inhibition; P51787; CHO-K1 KCNQ1, FluxOR thallium flux fluorescence; active compounds read high; B-score at 10 µM; hit rate 1.3% among 310,000; AID 2642;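 active = compounds whose thallium flux B-score, printed positive for inhibition, exceeds three library SD while starting fluorescence stays within three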;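 also: channel opened by potassium depolarization with thallium stimulus after 20 min compound exposure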
KCNK3 inh: human KCNK3 channel inhibition, primary screen; O14649; CHO-KCNK3 thallium flux, FluxOR fluorescence; active compounds read low; B-score at 10 µM; hit rate 0.84% among 340,000; AID 602410;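 active = B-score under library mean minus 4 SD, starting fluorescence ratio at most library mean plus 5 SD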;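 also: more negative B-score means stronger inhibition of thallium flux through KCNK3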
Target sequence (O14649 whole entry, looked up): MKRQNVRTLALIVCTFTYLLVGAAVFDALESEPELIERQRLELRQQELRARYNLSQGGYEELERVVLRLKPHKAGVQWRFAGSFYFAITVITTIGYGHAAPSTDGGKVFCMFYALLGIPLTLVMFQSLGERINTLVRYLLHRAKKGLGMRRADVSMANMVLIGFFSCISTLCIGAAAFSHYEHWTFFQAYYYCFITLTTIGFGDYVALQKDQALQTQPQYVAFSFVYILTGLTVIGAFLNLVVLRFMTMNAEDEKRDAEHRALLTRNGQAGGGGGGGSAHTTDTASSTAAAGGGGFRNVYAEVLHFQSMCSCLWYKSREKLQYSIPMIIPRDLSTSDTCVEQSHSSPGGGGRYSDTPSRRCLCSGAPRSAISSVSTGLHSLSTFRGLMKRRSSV
Cl transport mod: modulates chloride dependent transport by human KCC2; Q9H2X9; KCC2 cells, thallium flux FluoZin-2 fluorescence; B-score of Tl+ flux slope (higher = more flux/activation; lower = inhibition) at 10 µM; hit rate 2.2% among 190,000;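 active = thallium flux slope and its plate-corrected score both differing from the plate sample mean at a set confidence after two filtering rounds, in either direction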;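 also: slope of fluorescence scaled to starting intensity during 10 to 20 s after thallium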
KCNQ1 pot: human KCNQ1 channel potentiation or activation; P51787; B-score at 10 µM; CHO-K1 KCNQ1, thallium flux FluxOR fluorescence; active compounds read high; AID 2648; hit rate 0.35% among 310,000;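 active = fluorescence ratio B-score, a plate-corrected score, at least three library SD, with initial intensity B-score within 5 SD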
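Material: CHO-K1 cells stably expressing KCNQ1. Medium: assay buffer for compound exposure, DMSO matched across wells. Reagent: K+/Tl+ depolarizing stimulus. Compound dosing: single-concentration screen. Times: 37 °C overnight plating, 90-min dark dye load, 20-min compound pretreatment. Technique: FluxOR Tl+ flux fluorescence.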
hERG rescue: compounds protecting human hERG from proarrhythmic drug block; activation (rescue from dofetilide block), less the hit threshold, % at 10 µM; CHO-hERG, FluxOR thallium flux, dofetilide IC70 present; AID 1511; hit rate 0.51% among 310,000;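 active = activation above the mean of controls blocked by dofetilide plus 5 SD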;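 also: thallium influx through hERG after potassium depolarization seen as dye fluorescence rise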
KCNK9 block: human KCNK9 channel inhibition; B-score at 10 µM; hit rate 1.2% among 310,000; Q9NPC2; HEK293 KCNK9, FluxOR thallium flux fluorescence; active compounds read low; AID 488922;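 active = ratio B-score over 3 SD below the library mean, with starting fluorescence within 5 SD of its mean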;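 also: negative B-score means less thallium flux so channel inhibition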
KCC2 sec1: KCC2 (human) modulation, secondary assay; shares compounds with Cl transport mod; HEK293-KCC2, thallium flux, FluoZin2 fluorescence; active compounds read high; normalised thallium flux (F/F0 slope) at 10 µM; hit rate 15% among 3,700;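 active = thallium flux slope above the same plate's solvent-only control mean plus 3 SD; inconclusive = the two replicate wells disagree; inactive = no significant difference from solvent-only control wells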
KCC2 bumet counter: thallium flux persisting under bumetanide in KCC2 cells, counter-screen secondary assay | HEK293-KCC2 + bumetanide/ouabain, thallium flux FluoZin2; active compounds read high | hit rate 49% among 3,700 | shares compounds with Cl transport mod | normalized thallium flux at 10 µM | AID 1714;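 active = thallium entry rate above the same plate's blocked-transporter control wells by more than 3 SD; inconclusive = the two repeat wells disagree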;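 also: raw slope of fluorescence over initial fluorescence between 10 and 20 s after thallium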
KCC2 sec2: KCC2 (human) modulation, second secondary assay. AID 1715. hit rate 23% among 3,700. shares compounds with Cl transport mod. HEK293-KCC2, thallium flux FluoZin2 fluorescence; actives lie on both sides; F/F0 rise rate, 10–20 s post-thallium. normalized thallium flux at 10 µM;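 active = thallium flux slope more than 3 SD above or below the plate's solvent-only control mean, mostly below; inconclusive = the two repeat wells disagreed; inactive = no significant shift from solvent-only controls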
HEK293 Tl flux: acts in parental HEK cells, KCC2 counter-screen | thallium flux rate (normalised fluorescence) at 10 µM | shares compounds with Cl transport mod | hit rate 46% among 3,700 | HEK293 parental cells, thallium flux FluoZin2, ouabain; baseline-ratio fluorescence slope, 10–20 s after thallium;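 active = thallium flux rate significantly above the same plate's solvent-only control wells, beyond their mean plus 3 SD; inconclusive = the two replicate wells gave conflicting results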
KCC2 ouabain: confirmation of human KCC2 modulators with ouabain; shares compounds with Cl transport mod; raw Tl+ flux slope (below DMSO = inhibition, above = activation) at 10 µM; hit rate 48% among 3,700; AID 1717; HEK293-KCC2, thallium flux FluoZin2 fluorescence; bidirectional: low = inhibitor, high = activator;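 active = thallium flux slope beyond 3 SD from same-plate DMSO control mean in most replicates, usually higher, sometimes lower; inconclusive = repeat tests gave conflicting results; inactive = no significant difference from controls in most replicates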;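 also: slope of initial-normalized fluorescence between seconds 10 and 20 after thallium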
HEK293 Tl flux2: acts in parental HEK cells, second KCC2 counter-screen; shares compounds with Cl transport mod; HEK293 parental, thallium flux FluoZin-2 fluorescence slope; thallium flux slope at 10 µM; hit rate 33% among 3,700; AID 1718;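 active = thallium flux slope above the same plate's solvent-control mean plus 3 SD in both duplicate wells; inconclusive = duplicate wells that disagreed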;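 also: run without ouabain in cells lacking the KCC2 cotransporter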
Large screens that a line does not name were inactive (follow-up assays come after a bar, where shown). Rows were chosen to be rich in hits. Some 4.1% of all compounds tested hit in one or more screens of this group.

O=C(Nc1nc(-c2ccccn2)cs1)C1CC(=O)N(c2ccc3c(c2)OCCO3)C1 (configuration not stated)	Cl transport mod -3 | KCC2 sec1 inactive | KCC2 bumet counter inactive | KCC2 sec2 inactive | HEK293 Tl flux inactive | KCC2 ouabain 0.0178 | HEK293 Tl flux2 0.0111
O=C(NCCO)c1c(O)c2cccc3c2n(c1=O)CC3	none (no result: Cl transport mod)
O=C(c1ccccc1F)N1CCN(c2cccc(C(F)(F)F)c2)CC1	none
CCn1nc(NC(=O)c2ccccn2)c2cc3cc(C)ccc3nc21	Cl transport mod 7.3 | KCC2 sec1 inactive | KCC2 bumet counter inactive | KCC2 sec2 inactive | HEK293 Tl flux inactive | KCC2 ouabain inactive | HEK293 Tl flux2 inconclusive
O=C(CSc1nc(-c2ccccc2)nc2ccccc12)Nc1cccc(C(=O)O)c1	Cl transport mod 7.4 | KCC2 sec1 inactive | KCC2 bumet counter 0.014 | KCC2 sec2 inactive | HEK293 Tl flux 0.015 | KCC2 ouabain 0.025 | HEK293 Tl flux2 0.017
CNC(=S)N/N=C/c1c(C)cccc1Cl	Cl transport mod 4.4 | KCC2 sec1 inactive | KCC2 bumet counter 0.0174 | KCC2 sec2 inactive | HEK293 Tl flux 0.00854 | KCC2 ouabain inconclusive | HEK293 Tl flux2 inactive
Cc1c(Cc2ccccc2)c(=O)[nH]c(=O)n1C	none (no result: KCNQ1 inh, Cl transport mod, KCNQ1 pot, hERG rescue, KCNK9 block)
O=C(NCc1cccs1)C1CCC(=O)N(Cc2cccc(C(F)(F)F)c2)C1 (configuration not stated)	none (no result: Cl transport mod)
COc1ccc(C(C(=O)NCC2CCCO2)N(C(=O)c2snc(C(N)=O)c2N)c2ccc(C)cc2)cc1OC (configuration not stated)	none (no result: Cl transport mod)
CN(C)c1ccc(NC(=O)Cc2ccccc2)c2ccccc12	none (no result: Cl transport mod)
CCOC(=O)Cn1nnnc1C(C(C)C)N(Cc1cccs1)Cc1cc2cc(C)ccc2[nH]c1=O (configuration not stated)	none (no result: Cl transport mod) | KCC2 sec1 inactive | KCC2 bumet counter inactive | KCC2 sec2 inactive | HEK293 Tl flux inactive | KCC2 ouabain inactive | HEK293 Tl flux2 inactive
COc1cccc(/C=C/C(=O)OCC(=O)NCCCc2ccccc2)c1OC	none (no result: KCNQ1 inh, Cl transport mod, KCNQ1 pot, hERG rescue, KCNK9 block)
Cc1[nH]n2c(=O)cc(C(C)C)nc2c1-c1ccccc1	Cl transport mod 6.66 | KCC2 sec1 inconclusive | KCC2 bumet counter 0.0153 | KCC2 sec2 inconclusive | HEK293 Tl flux inconclusive | KCC2 ouabain inconclusive | HEK293 Tl flux2 inactive
CCCc1nc2c(o1)CC(CC(C)SCC)CC2=O (configuration not stated)	Cl transport mod 4.89 | KCC2 sec1 inactive | KCC2 bumet counter inactive | KCC2 sec2 inconclusive | HEK293 Tl flux inactive | KCC2 ouabain inactive | HEK293 Tl flux2 inactive
O=C(CSc1nnc(-c2ccccc2)o1)N1CCc2ccccc2C1	Cl transport mod -3.4 | KCC2 sec1 inactive | KCC2 bumet counter inactive | KCC2 sec2 0.025 | HEK293 Tl flux inconclusive | KCC2 ouabain 0.013 | HEK293 Tl flux2 inactive
CCN(CC)CCn1c2c(c(SCC(=O)Nc3cc(OC)cc(OC)c3)nc1=O)CCC2	none (no result: Cl transport mod)
Cc1cccc(Nc2nnc(SCC(=O)Nc3ncc(C(F)(F)F)cc3Cl)s2)c1C	Cl transport mod -3.6 | KCC2 sec1 inactive | KCC2 bumet counter inactive | KCC2 sec2 0.024 | HEK293 Tl flux inactive | KCC2 ouabain inconclusive | HEK293 Tl flux2 inactive
